Reference: ChEMBL document CHEMBL1126717 (J Med Chem, 1993)

Legend:
Assay type in all cases: cell-based
[1] = target: T1, Polyunsaturated fatty acid 5-lipoxygenase (Rattus norvegicus) (UniProt P12527); assay: Inhibition of LTB4 in whole cell 5-lipoxygenase assay in an intact rat basophilic leukemia (RBL-1) cell line at 16 uM
T1 sequence (whole entry): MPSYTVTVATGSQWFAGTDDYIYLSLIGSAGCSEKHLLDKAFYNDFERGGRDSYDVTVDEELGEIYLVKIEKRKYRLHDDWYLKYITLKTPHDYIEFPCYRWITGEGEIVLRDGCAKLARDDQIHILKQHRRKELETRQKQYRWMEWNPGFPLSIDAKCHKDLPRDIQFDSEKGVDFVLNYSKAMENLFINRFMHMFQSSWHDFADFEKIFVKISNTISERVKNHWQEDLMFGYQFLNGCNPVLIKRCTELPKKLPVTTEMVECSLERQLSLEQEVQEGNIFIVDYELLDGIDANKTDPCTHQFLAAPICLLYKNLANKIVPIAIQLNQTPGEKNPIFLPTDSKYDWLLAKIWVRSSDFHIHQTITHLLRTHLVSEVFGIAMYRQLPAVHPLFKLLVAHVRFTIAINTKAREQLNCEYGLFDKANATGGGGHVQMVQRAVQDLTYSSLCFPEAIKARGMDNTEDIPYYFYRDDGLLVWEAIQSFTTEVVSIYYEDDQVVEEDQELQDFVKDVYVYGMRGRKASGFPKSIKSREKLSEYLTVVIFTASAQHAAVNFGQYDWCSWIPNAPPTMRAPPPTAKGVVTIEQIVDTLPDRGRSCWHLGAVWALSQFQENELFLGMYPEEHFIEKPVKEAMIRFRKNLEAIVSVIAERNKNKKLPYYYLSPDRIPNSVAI
Method in brief: (§1)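 RBL-1 cells grown at 37 °C in suspension in MEM with 12% FBS under 5% CO₂. Washed in cold PBS pH 7.4 and resuspended at 2 × 10⁶ cells/mL in PBS with 1.0 mM calcium. Preincubated with test agent in 1% DMSO for 10 min at room temperature, then stimulated with A23187 (5 μM) for 7 min at 37 °C. LTB₄ in the supernatant measured by RIA. Percent inhibition taken against vehicle; IC₅₀ by linear regression on log concentration.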

[2] = target: T2, Cyclooxygenase (Rattus norvegicus) (UniProt P35355+Q63921); assay: Inhibition of PGF2-alpha formation in Prostaglandin G/H synthase assay in an intact rat basophilic leukemia (RBL-1) cell line at 16 uM
Method in brief: (§2)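 RBL-1 suspension cultures (MEM, 12% FBS, 37 °C, 5% CO₂) were washed in PBS and held at 2 × 10⁶ cells/mL in PBS containing 1.0 mM Ca. Cells were exposed to compound in 1% DMSO for 10 min at room temperature, then to 5 μM A23187 for 7 min at 37 °C, and chilled on ice to stop. PGF₂α in the supernatant was measured by RIA. Percent inhibition was calculated relative to vehicle-treated cells.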

[3] = target: T2, Cyclooxygenase (Rattus norvegicus); assay: Inhibition of PGF2-alpha formation in Prostaglandin G/H synthase assay in an intact rat basophilic leukemia (RBL-1) cell line at 10 uM; method in brief: as §2
[4] = target: T1, Polyunsaturated fatty acid 5-lipoxygenase (Rattus norvegicus); assay: Inhibition of LTB4 in whole cell 5-lipoxygenase assay in an intact rat basophilic leukemia (RBL-1) cell line at 10 uM; method in brief: as §1
Cyclooxygenase = target: T3, Cyclooxygenase (Rattus norvegicus, UniProt P35355+Q63921); assay: Inhibition of Prostaglandin G/H synthase mediated PGF2-alpha formation in rat basophilic leukemia (RBL-1) cells
T3 sequence (P35355 whole entry): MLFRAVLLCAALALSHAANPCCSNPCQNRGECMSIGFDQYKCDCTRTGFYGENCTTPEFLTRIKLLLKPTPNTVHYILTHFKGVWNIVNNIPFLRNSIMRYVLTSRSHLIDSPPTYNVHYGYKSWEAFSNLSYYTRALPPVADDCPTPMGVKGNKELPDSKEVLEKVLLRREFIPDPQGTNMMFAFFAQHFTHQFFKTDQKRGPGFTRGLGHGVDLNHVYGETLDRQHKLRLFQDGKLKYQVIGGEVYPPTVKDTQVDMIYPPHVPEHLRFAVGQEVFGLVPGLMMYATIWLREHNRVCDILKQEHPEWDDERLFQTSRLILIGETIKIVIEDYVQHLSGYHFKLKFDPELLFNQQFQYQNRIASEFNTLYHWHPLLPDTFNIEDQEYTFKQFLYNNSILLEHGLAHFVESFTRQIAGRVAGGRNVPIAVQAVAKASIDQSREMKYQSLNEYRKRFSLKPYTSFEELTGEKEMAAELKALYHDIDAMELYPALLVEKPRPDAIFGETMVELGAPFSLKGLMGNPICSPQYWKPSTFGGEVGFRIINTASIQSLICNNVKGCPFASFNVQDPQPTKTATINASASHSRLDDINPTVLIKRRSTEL
T3 sequence (Q63921 whole entry): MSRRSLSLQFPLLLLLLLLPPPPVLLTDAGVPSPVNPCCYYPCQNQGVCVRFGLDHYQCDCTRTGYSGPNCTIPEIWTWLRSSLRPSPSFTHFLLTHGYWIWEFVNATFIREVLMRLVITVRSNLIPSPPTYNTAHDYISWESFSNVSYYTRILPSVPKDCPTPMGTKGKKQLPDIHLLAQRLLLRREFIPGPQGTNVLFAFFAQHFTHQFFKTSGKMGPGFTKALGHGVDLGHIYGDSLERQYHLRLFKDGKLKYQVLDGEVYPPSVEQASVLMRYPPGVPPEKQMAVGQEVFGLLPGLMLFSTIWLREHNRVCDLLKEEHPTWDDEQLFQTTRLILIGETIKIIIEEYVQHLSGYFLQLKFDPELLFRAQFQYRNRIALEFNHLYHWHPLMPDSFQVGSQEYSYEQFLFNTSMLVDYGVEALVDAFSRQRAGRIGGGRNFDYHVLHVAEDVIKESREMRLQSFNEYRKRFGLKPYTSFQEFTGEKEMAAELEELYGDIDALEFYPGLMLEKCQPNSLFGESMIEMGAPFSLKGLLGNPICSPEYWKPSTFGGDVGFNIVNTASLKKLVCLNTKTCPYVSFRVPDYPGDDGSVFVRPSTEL

[5] = target: T4, Polyunsaturated fatty acid 5-lipoxygenase (Rattus norvegicus, UniProt P12527); assay: Inhibition 5-lipoxygenase mediated LTB4 formation in rat basophilic leukemia (RBL-1) cells
T4 sequence (P12527 whole entry): T1 sequence (whole entry)
Method in brief: as §1, with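 “Washed” for “RBL-1 cells grown at 37 °C in suspension in MEM with 12% FBS under 5% CO₂. Washed”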

[6] = target: T1, Polyunsaturated fatty acid 5-lipoxygenase (Rattus norvegicus); assay: Inhibition of LTB4 in whole cell 5-lipoxygenase assay in an intact rat basophilic leukemia (RBL-1) cell line; method in brief: as §1

Cc1ccc(Cl)c(Nc2ccccc2-c2nnc(O)n2C)c1Cl
inhibition [1]: < 40%
inhibition [2]: < 40%

Cc1ccc(Cl)c(Nc2ccccc2-c2nnc(N)o2)c1Cl
inhibition [3]: < 40%
inhibition [4]: 45%

Cc1ccc(Cl)c(Nc2ccccc2-c2nnc(N)s2)c1Cl
IC50 (Cyclooxygenase): 6100 nM
IC50 [5]: 690 nM

Cc1ccc(Cl)c(Nc2ccccc2-c2nnc(NC#N)o2)c1Cl
IC50 (Cyclooxygenase): 250 nM

N#CNc1nnc(-c2ccccc2Nc2cccc(C(F)(F)F)c2)s1
IC50 (Cyclooxygenase): 2600 nM
IC50 [5]: 1700 nM

Cn1c(O)nnc1-c1ccccc1Nc1cccc(C(F)(F)F)c1
inhibition [1]: < 40%
inhibition [2]: < 40%

Cc1ccc(Cl)c(Nc2ccccc2-c2nnc(S)n2C)c1Cl
inhibition [1]: 86%
inhibition [2]: < 40%

Cc1ccc(Cl)c(Nc2ccccc2-c2nnc(S)s2)c1Cl
IC50 (Cyclooxygenase): 1700 nM

FC(F)(F)c1cccc(Nc2ccccc2-c2n[nH]c(S)n2)c1
inhibition [1]: < 40%

Nc1nnc(-c2ccccc2Nc2cccc(C(F)(F)F)c2)o1
IC50 (Cyclooxygenase): 7100 nM

Cc1ccc(Cl)c(Nc2ccccc2-c2n[nH]c(S)n2)c1Cl
inhibition [1]: < 40%
inhibition [2]: < 40%

Oc1n[nH]c(-c2ccccc2Nc2cccc(C(F)(F)F)c2)n1
inhibition [3]: < 40%
inhibition [4]: < 40%

Cc1ccc(Cl)c(Nc2ccccc2-c2nnc(NC#N)s2)c1Cl
IC50 (Cyclooxygenase): 1900 nM
IC50 [5]: 290 nM

Nc1nnc(-c2ccccc2Nc2cccc(C(F)(F)F)c2)s1
IC50 (Cyclooxygenase): 11000 nM

Cn1c(S)nnc1-c1ccccc1Nc1cccc(C(F)(F)F)c1
IC50 (Cyclooxygenase): 30000 nM
IC50 [5]: 12000 nM

Oc1nnc(-c2ccccc2Nc2cccc(C(F)(F)F)c2)s1
IC50 [6]: 7400 nM

N#CNc1nnc(-c2ccccc2Nc2cccc(C(F)(F)F)c2)o1
IC50 (Cyclooxygenase): 1000 nM
